From ChEMBL document CHEMBL1127576, “Inhibition of human immunodeficiency virus type 1 replication by phosphonoformate- and phosphonoacetate-2',3'-dideoxy-3'-thiacytidine conjugates” (J Med Chem, 1994) come the findings set out here.

Data set [1] can be described thus: Therapeutic index was measured as concentration required to cause 50% death of uninfected MT-4- cells to IC50 concentration required to inhibit syncytia formation by 50% in HIV-1 infected MT-4 cells. It counts as cell-based, MT4. As to conditions: human, uninfected MT-4 cells and HIV-1 infected MT-4 cells; read-out: TI. The method in brief:
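Ratio of ID50 to IC50. ID50: uninfected MT-4 cells (2 × 10⁵), three replicate cultures, with graded analogue concentrations; viability by trypan blue exclusion 6 days after drug addition; ID50 is the concentration killing 50% of cells. IC50: 50% inhibition of syncytia in HIV-1-infected MT-4 cells (1 h infection, 37 °C), scored microscopically at day 5.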

The test system of data set [2] is MT4. The data set can be described thus: (§1) Concentration required to inhibit syntica formation by 50% in HIV-1 infected MT-4 cells. It counts as functional, cell-based. As to conditions: Homo sapiens. The method in brief:
(§2)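 MT-4 cells (3 × 10⁵) infected with diluted HIV-1 for 1 h at 37 °C, washed three times, then cultured with inhibitor. Syncytia were counted by inverted light microscopy 5 days post-infection. IC50 was the concentration giving 50% inhibition of syncytia formation without cell toxicity.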

The test system of data set [3] is MT4. The description is as §1. It counts as ADME, cell-based. As to conditions: Homo sapiens. The method in brief: as §2

What is called IC50 is the concentration needed to halve the response being measured.

Turning to `Nc1ccn(C2CSC(COC(=O)CP(=O)(O)O)O2)c(=O)n1` (stereo unspecified), the selectivity ratio in data set [1] stood at 300. Further, the IC50 in data set [2] amounted to 1 µM.

As for `CCOP(=O)(CC(=O)Nc1ccn(C2CSC(CO)O2)c(=O)n1)OCC` (stereo unspecified), in data set [1], the selectivity ratio is 100. In data set [2], the IC50 was found to be 5 µM.

With `Nc1ccn(C2CSC(COP(=O)(O)C(=O)O)O2)c(=O)n1` (stereo unspecified), the selectivity ratio in data set [1] is 10. It took 100 µM to reach half-maximal inhibition in data set [2] (IC50).

For the molecule `Nc1ccn([C@@H]2CS[C@H](CO)O2)c(=O)n1` [LAMIVUDINE], the selectivity ratio in data set [1] was determined as 1000. The molecule also yielded an IC50 in data set [2] of 0.1 µM.

With `CCOP(=O)(OCC)C(=O)OCC1OC(n2ccc(NC(C)=O)nc2=O)CS1` (stereo unspecified), in data set [1], the selectivity ratio is 350. Further, it took 0.3 µM to reach half-maximal inhibition in data set [2] (IC50).

Turning to `CC(=O)Nc1ccn(C2CSC(COC(=O)P(=O)(O)O)O2)c(=O)n1` (stereo unspecified), the selectivity ratio in data set [1] was found to be 500. Further, the IC50 in data set [2] was 0.2 µM.

For the molecule `O=C(CP(=O)(O)O)Nc1ccn(C2CSC(CO)O2)c(=O)n1` (stereo unspecified), the selectivity ratio in data set [1] was 10. The molecule further registered an IC50 in data set [3] of 100 µM.

Take `CCOP(=O)(CC(=O)OCC1OC(n2ccc(N)nc2=O)CS1)OCC` (stereo unspecified): the selectivity ratio in data set [1] worked out at 50. The molecule also showed an IC50 in data set [2] of 10 µM.
